Read-outs that look alike come from different tables or passages of the source.
How the values were obtained:
CYP2C:TG haplotype [1] = conditions: adults; cited from earlier work
CYP2C:TG haplotype [2] = conditions: cited from earlier work
CYP2C:TG haplotype [3] = type: in vivo, human (children aged 6–21 years)
Summary of the method: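 Children, fasted ≥4 h, received one proton pump inhibitor dose per visit. 12–14 serum samples were taken to 10 h post-dose and assayed by LC/MS/MS or reverse-phase HPLC. Clearance was dose/AUCtotal (AUClast + Cn/kel), weight-normalized. Genotyping was by TaqMan real-time PCR or NGS panel. Regression on CYP2C19*1 and *17 counts was compared with regression adding CYP2C:TG count. Outcomes were log-transformed as needed, with bootstrap 95% CI.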

SMILES	impact of CYP2C:TG alleles on CYP2C19 PK or metabolic phenotype (CYP2C:TG haplotype [1])	CYP2C19 activity associated with CYP2C:TG haplotype, from serum concentrations (CYP2C:TG haplotype [2])	impact of the CYP2C:TG haplotype on the PK (CYP2C:TG haplotype [3]; PO)	further results
CN(C)CCCC1(c2ccc(F)cc2)OCc2cc(C#N)ccc21 (stereo not drawn) [citalopram]	No appreciable impact			
CN(C)CCC[C@@]1(c2ccc(F)cc2)OCc2cc(C#N)ccc21 [escitalopram]		increased CYP2C19 activity		metabolism associated with CYP2C:TG haplotype (CYP2C:TG haplotype [2]; activity similar to CYP2C19*17/*17 diplotype): ultrarapid metabolism
Cc1c(OCC(F)(F)F)ccnc1C[S+]([O-])c1nc2ccccc2[nH]1 (stereo not drawn) [lansoprazole]			negligible	Scaled coefficient (95% CI) for CYP2C:TG allele count (CYP2C:TG haplotype [3]; outcome Cmax (adj) scaled to SD 1, oral): 0.24–0.35
COc1ccnc(C[S+]([O-])c2nc3ccc(OC(F)F)cc3[nH]2)c1OC (stereo not drawn) [pantoprazole]			negligible	impact of the CYP2C:TG haplotype on the PK (CYP2C:TG haplotype [3]; IV): negligible; Scaled coefficient (95% CI) for CYP2C:TG allele count (CYP2C:TG haplotype [3]; outcome Clearance (adj) scaled to SD 1, IV): 0.24–0.35; Scaled coefficient (95% CI) for CYP2C:TG allele count (CYP2C:TG haplotype [3]; outcome Clearance scaled to SD 1, IV): 0.24–0.35; Scaled coefficient (95% CI) for CYP2C:TG allele count (CYP2C:TG haplotype [3]; outcome Cmax scaled to SD 1, oral): 0.24–0.35
CN[C@H]1CC[C@@H](c2ccc(Cl)c(Cl)c2)c2ccccc21 [sertraline]	No appreciable impact	increased CYP2C19 activity		

Source: paper PMC11022290 (Clinical and Translational Science, 2024)
